The source made the active and inactive calls. The rule behind the calls is not given here.
Columns and labels:
SN12C = assay: Cytotoxicity against human SN12C cells assessed as cell growth at 10 uM after 48 hrs by SRB assay; format: functional; details: read-out: Activity
Outline: (§1)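 NCI primary one-dose screen at 10^-5 M against the full panel of about 60 human tumour cell lines, run to the NCI Drug Evaluation Branch protocol.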

HCT-116 = assay: Cytotoxicity against human HCT116 cells assessed as cell growth at 10 uM after 48 hrs by SRB assay; format: functional; details: HCT-116, 48 h, read-out: Activity
Outline: (§2)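 NCI primary single-dose screen at 10^-5 M against the ~60 human tumour cell line panel. Cells grown in RPMI-1640 with 5% fetal calf serum and 2 mM L-glutamine and pre-incubated 24 h before compound addition. Compound added from DMSO solution with 48 h exposure. Growth read by sulforhodamine B protein staining.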

UO-31 = assay: Cytotoxicity against human UO31 cells assessed as cell growth at 10 uM after 48 hrs by SRB assay; format: functional; details: UO-31, 48 h, read-out: Activity; outline: as §1
HCT-15 = assay: Cytotoxicity against human HCT15 cells assessed as cell growth at 10 uM after 48 hrs by SRB assay; format: functional; details: HCT-15, 48 h, read-out: Activity; outline: as §2
CAKI-1 [1] = assay: Cytotoxicity against human Caki1 cells after 48 hrs by SRB assay; format: functional; details: CAKI-1, 48 h
Outline: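 NCI ~60-line panel in RPMI-1640 with 5% fetal calf serum and 2 mM L-glutamine, pre-incubated 24 h. Compound in DMSO tested at five 10-fold concentrations (10^-4 to 10^-8 M) with 48 h continuous exposure. Growth measured by sulforhodamine B protein assay. GI50 (50% net growth inhibition), TGI (total inhibition) and LC50 (50% net cell death) derived from dose-response.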

NCI-H226 = assay: Cytotoxicity against human NCI-H226 cells after 48 hrs by SRB assay; format: functional; details: NCI-H226, 48 h
Outline: (§3)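 NCI five-dose screen on the ~60-line human tumor panel. Cells grown in RPMI-1640 with 5% fetal calf serum and 2 mM L-glutamine, seeded at line-dependent density and preincubated 24 h. Compound added from DMSO at 10-fold dilutions from 10^-4 to 10^-8 M, continuous exposure 48 h. Growth read by sulforhodamine B protein stain. GI50, TGI and LC50 derived per line.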

UACC-62 = assay: Cytotoxicity against human UACC62 cells after 48 hrs by SRB assay; format: functional; details: UACC-62, 48 h
Outline: (§4)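 NCI 60-cell-line five-dose screen. Cells were grown in 1640 medium with 5% fetal calf serum and 2 mM L-glutamine, with inoculum density set by cell line, and pre-incubated 24 h. Compound in DMSO was added at 10^-4 to 10^-8 M (10-fold steps) with 48 h continuous exposure. Growth was read by SRB protein assay, and GI50, TGI and LC50 were derived from dose-response.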

NCI-H522 = assay: Antitumor activity against human NCI-H522 cells implanted in mouse dosed qd for 4 days by formazan dye-based hollow fiber assay; format: functional, organism-based
Outline: (§5)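 Cells grown inside polyvinylidene fluoride hollow fibers; each line implanted into both intraperitoneal and subcutaneous compartments in mice. Compound given ip at two doses on a QD x 4 schedule. Fibers then recovered and viable cell mass measured by formazan dye conversion. Scored 2 per dose giving ≥50% reduction in viable cell mass (%T/C 50).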

M14 = assay: Cytotoxicity against human M14 cells assessed as cell growth at 10 uM after 48 hrs by SRB assay; format: functional; details: M14, 48 h, read-out: Activity
Outline: (§6)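 NCI primary single-dose screen at 10^-5 M against the full panel of about 60 human tumor cell lines. Cells were in RPMI-1640 with 5% fetal calf serum and 2 mM L-glutamine and preincubated 24 h. Compound was given in DMSO with 48 h exposure. Growth was estimated by sulforhodamine B protein assay.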

CCRF-CEM = assay: Cytotoxicity against human CCRF-CEM cells assessed as cell growth at 10 uM after 48 hrs by SRB assay; format: functional; details: read-out: Activity; outline: as §2
BT-549 = assay: Cytotoxicity against human BT549 cells assessed as cell growth at 10 uM after 48 hrs by SRB assay; format: functional; details: BT-549, 48 h, read-out: Activity; outline: as §2
SK-MEL-28 = assay: Cytotoxicity against human SK-MEL-28 cells after 48 hrs by SRB assay; format: functional; details: SK-MEL-28, 48 h; outline: as §4
SK-MEL-2 = assay: Cytotoxicity against human SK-MEL-2 cells assessed as cell growth at 10 uM after 48 hrs by SRB assay; format: functional; details: SK-MEL-2, 48 h, read-out: Activity; outline: as §1
SR = assay: Cytotoxicity against human SR cells after 48 hrs by SRB assay; format: functional; outline: as §4
[2] = Toxicity in ip dosed athymic nude mouse assessed as body weight loss after 2 weeks; format: organism-based; details: in vivo
Outline: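 Maximum tolerated dose determination in athymic nude mice. Single ip injection of 400, 200 or 100 mg/kg, one mouse per dose. Compound solubilized in DMSO. Feed and water ad libitum. Mice observed 2 weeks for body weight loss, lethality and other toxicity signs; sacrificed if weight loss exceeds 20%.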

MDA-MB-435 = assay: Cytotoxicity against human MDA-MB-435 cells after 48 hrs by SRB assay; format: functional; details: MDA-MB-435, 48 h; outline: as §3
SF-268 = assay: Cytotoxicity against human SF268 cells after 48 hrs by SRB assay; format: functional; details: SF-268, 48 h; outline: as §3
DU-145 = assay: Cytotoxicity against human DU145 cells assessed as cell growth at 10 uM after 48 hrs by SRB assay; format: functional; details: DU-145, 48 h, read-out: Activity; outline: as §2
T47D = assay: Cytotoxicity against human T47D cells after 48 hrs by SRB assay; format: functional; outline: as §4
SW-620 = assay: Cytotoxicity against human SW620 cells after 48 hrs by SRB assay; format: functional; details: SW-620, 48 h; outline: as §4
OVCAR-8 = assay: Cytotoxicity against human OVCAR8 cells assessed as cell growth at 10 uM after 48 hrs by SRB assay; format: functional; details: OVCAR-8, 48 h, read-out: Activity; outline: as §6
OVCAR-3 = assay: Antitumor activity against human OVCAR3 cells implanted in mouse dosed qd for 4 days by formazan dye-based hollow fiber assay; format: functional, organism-based; outline: as §5
CAKI-1 [3] = assay: Cytotoxicity against human Caki1 cells assessed as cell growth at 10 uM after 48 hrs by SRB assay; format: functional; details: CAKI-1, 48 h, read-out: Activity; outline: as §2

## CCc1ccc(-c2ccc(=O)n(-c3ccc(S(N)(=O)=O)cc3)n2)cc1
SN12C
  growth at 10 µM: 58.4%
HCT-116
  growth at 10 µM: 16.8%
UO-31
  growth at 10 µM: 38.4%
HCT-15
  growth at 10 µM: 29.7%
CAKI-1 [1]
  LC50 (concentration causing 50% net cell death): > 100000 nM
CAKI-1 [1]; read-out: GI50
  GI50: 2730 nM
CAKI-1 [1]; read-out: pGI50 (converted)
  GI50: 2750 nM
CAKI-1 [1]; read-out: pTGI
  TGI: > 100000 nM
NCI-H226
  LC50: > 100000 nM
NCI-H226; read-out: GI50
  GI50: 13500 nM
NCI-H226; read-out: pGI50 (converted)
  GI50: 13500 nM
NCI-H226; read-out: pTGI
  TGI: > 100000 nM
UACC-62
  LC50: > 100000 nM
UACC-62; read-out: GI50
  GI50: 724 nM
UACC-62; read-out: pGI50 (converted)
  GI50: 724 nM
UACC-62; read-out: pTGI
  TGI: > 100000 nM
NCI-H522
  Activity: inactive
M14
  growth at 10 µM: 17.7%
CCRF-CEM
  growth at 10 µM: 27.9%
BT-549
  growth at 10 µM: 7.69%
SK-MEL-28
  LC50: > 100000 nM
SK-MEL-28; read-out: GI50
  GI50: 1370 nM
SK-MEL-28; read-out: pGI50 (converted)
  GI50: 1380 nM
SK-MEL-28; read-out: pTGI
  TGI: > 100000 nM
SK-MEL-2
  growth at 10 µM: 1.5%
SR
  LC50: > 100000 nM
SR; read-out: GI50
  GI50: 88.7 nM
SR; read-out: pGI50 (converted)
  GI50: 89.1 nM
SR; read-out: pTGI (converted)
  TGI: 490 nM
[2]
  MTD at 336 h: 400 mg/kg
MDA-MB-435
  LC50: > 100000 nM
MDA-MB-435; read-out: GI50
  GI50: 223 nM
MDA-MB-435; read-out: pGI50 (converted)
  GI50: 224 nM
MDA-MB-435; read-out: pTGI (converted)
  TGI: 2190 nM
SF-268
  LC50: > 100000 nM
SF-268; read-out: GI50
  GI50: 4250 nM
SF-268; read-out: pGI50 (converted)
  GI50: 4270 nM
SF-268; read-out: pTGI (converted)
  TGI: 47900 nM
DU-145
  growth at 10 µM: 59.6%
T47D
  LC50: > 100000 nM
T47D; read-out: GI50
  GI50: 2560 nM
T47D; read-out: pGI50 (converted)
  GI50: 2570 nM
T47D; read-out: pTGI
  TGI: > 100000 nM
SW-620
  LC50: > 100000 nM
SW-620; read-out: GI50
  GI50: 454 nM
SW-620; read-out: pGI50 (converted)
  GI50: 457 nM
SW-620; read-out: pTGI
  TGI: > 100000 nM
OVCAR-8
  growth at 10 µM: 51.2%
OVCAR-3
  Activity: inactive
CAKI-1 [3]
  growth at 10 µM: 36.6%

Reference: ChEMBL document CHEMBL1944532, “Synthesis and evaluation of anticancer activity of some novel 6-aryl-2-(p-sulfamylphenyl)-pyridazin-3(2H)-ones” (Eur J Med Chem, 2012)
